In ChEMBL document CHEMBL1123120, “Synthesis and structure-activity relationships of a new series of antiarrhythmic agents: 4,4-disubstituted hexahydro-3H-pyrido[1,2-c]pyrimidin-3-ones and related compounds” (J Med Chem, 1985):

Key:
Canis familiaris [1] = assay: Hemodynamic effect of 1 mg/kg of compound was assessed in Beagle dogs by decrease in mean arterial pressure; max dose administered was 10 mg/kg; format: functional, Canis lupus familiaris, Artery
Outline: (§1)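 Dogs of either sex were anesthetized with pentobarbital 30 mg/kg i.v. plus 5 mg/kg, then stabilized 30 min. Compound was given via right femoral vein. Where mean antiarrhythmic dose exceeded 5 mg/kg: 5 mg/kg over 5 min every 15 min until MAP fell 50% or 50 mg/kg cumulative. Otherwise: 1 mg/kg/min every 5 min up to 10 mg/kg. MAP was electronically averaged, with baseline the mean of four 5-min readings.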

Canis familiaris [2] = assay: Decrease in myocardial contractility was determined by monitoring the maximum rate of rise of ventricular pressure in 10 Beagle dogs at a dose of 10 mg/kg; format: functional, Canis lupus familiaris, Cardiac ventricle
Canis familiaris [3] = species on record: Canis familiaris; assay: The mean effective dose to suppress ventricular ectopic rate >=25% for a minimum duration of 10 minutes was reported.; format: functional; settings: Canis lupus familiaris, Cardiac ventricle, read-out: MED
Outline: (§2)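 Beagles of either sex, pentobarbital 30 mg/kg i.v., had two-stage LAD coronary ligation; tested conscious about 24 h later if ectopic rate ≥130 beats/min, ectopic ≥75% of total rate, and controls within 10%. HCl salts given i.v. to at least two dogs: 5 mg/kg repeated every 15 min to 20 mg/kg max; if active, 1 mg/kg every 5 min to 6 mg/kg. Active means ectopic rate reduced ≥25% for ≥10 min.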

[4] = target: Muscarinic acetylcholine receptor (Rattus norvegicus) (UniProt P08482+P08483+P08485+P08911+P10980); assay: Muscarinic acetylcholine receptor binding affinity in rat brain homogenate by [3H]quinuclidinylbenzilate displacement compared to disopyramide.; format: tissue-based
Outline: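 Whole male CD rat brain without cerebellum was homogenized and spun at 1000g. The supernatant was incubated with 0.15 nM [3H]QNB, with or without compound, 25 °C, 1 h. Three to six concentrations were run in triplicate, and IC50 came from log-probit analysis. Values are expressed as the ratio IC50(test)/IC50(disopyramide).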

Cavia porcellus = species on record: Cavia porcellus; assay: Antimuscarinic activity in guinea pig ileum; format: functional; settings: read-out: pA2 (converted)
Outline: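 Guinea pig ileum was held in modified Tyrode's gassed with 95% O2/5% CO2, pH 7.4, under 0.5 g tension and equilibrated 30 min. A cumulative acetylcholine curve was run, the tissue rinsed 10 min, and the curve repeated with antagonist at four concentrations at quarter-log steps. pA2 by Van Rossum; if noncompetitive, −log of the concentration cutting maximal response 50%. At least four experiments were run.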

Canis familiaris [5] = assay: Antiarrhythmic activity in Beagle dogs following i.v. administration; minimum effective dose to suppress ventricular ectopic rate >/=25% for a minimum duration of 10 min.; format: functional, Canis lupus familiaris, Heart; settings: for minimal effective dose: Canis lupus familiaris, Heart, iv, 10 min, read-out: MED; outline: as §2
Canis familiaris [6] = assay: Hemodynamic effect of 5 mg/kg of compound was assessed in Beagle dogs by decrease in mean arterial pressure; max dose administered was 29 mg/kg; format: functional, Canis lupus familiaris, Artery; outline: as §1
Canis familiaris [7] = assay: Hemodynamic effect of 5 mg/kg of compound was assessed in Beagle dogs by decrease in mean arterial pressure; max dose administered was 50 mg/kg; format: functional, Canis lupus familiaris, Artery; outline: as §1
Canis familiaris [8] = assay: Hemodynamic effect of 5 mg/kg of compound was assessed in Beagle dogs by decrease in mean arterial pressure; max dose administered was 35 mg/kg; format: functional, Canis lupus familiaris, Artery; outline: as §1

Structure (SMILES) | minimal effective dose (Canis familiaris [3]) [mg/kg] | Muscarinic receptor affinity [4] | minimal effective dose (Canis familiaris [5]) [mg/kg] | other results
CC(C)N(CCC1(c2ccccc2)C(=O)NC(C)N2CCCCC21)C(C)C (centres undefined) | 2.5 | < 0.05 | 2.5 | Decrease in MAP (Canis familiaris [1]): 4%; Decrease (Canis familiaris [2]): 21%; Kb (Cavia porcellus): 60.3 µM
CC(C)N(CCC(C(N)=O)(c1ccccc1)c1ccccn1)C(C)C (centres undefined) [DISOPYRAMIDE] | 10 | 1 | 10 | Decrease (Canis familiaris [2]): 56%; Decrease in MAP (Canis familiaris [6]): 57%; Kb (Cavia porcellus): 0.891 µM
CC(C)N(CCC1(c2ccc(-c3ccccc3)cc2)C(=O)NCN2CCCCC21)C(C)C (centres undefined) | – | 0.0625 | 5 | –
CCC1=NC(=O)C(CCN(C(C)C)C(C)C)(c2ccccc2)C2CCCCN12 (centres undefined) | – | 0.0625 | 12.5 | –
CC(C)N(CC[C@]1(c2ccccc2)C(=O)N(C)CN2CCCC[C@@H]21)C(C)C | – | – | 7.5 | –
CCC1NC(=O)C(CCN(C(C)C)C(C)C)(c2ccccc2)C2CCCCN12 (centres undefined) | – | 0.0909 | 6 | –
CC(C)N(CC[C@]1(c2ccccc2)C(=O)N[C@@H](C)N2CCCC[C@@H]21)C(C)C | – | 0.0434 | 10 | –
CC(C)N(CCC1(c2ccccc2)C(=O)NC(c2ccccc2)N2CCCCC21)C(C)C (centres undefined) | – | 0.0434 | 4 | –
CC(C)N(CCC1(c2ccccc2Cl)C(=O)N=CN2CCCCC21)C(C)C (centres undefined) | – | 0.0125 | 15 | –
CC(C)N(CCC1(c2ccccc2)C(=O)N=C(c2ccccc2)N2CCCCC21)C(C)C (centres undefined) | – | 0.25 | 1 | –
CC1=NC(=O)C(CCN(C(C)C)C(C)C)(c2ccccc2)C2CCCCN12 (centres undefined) [ACTISOMIDE] | 9.1 | – | 9 | Decrease (Canis familiaris [2]): 14%; Decrease in MAP (Canis familiaris [7]): 3%; Kb (Cavia porcellus): 13.2 µM; MED (Canis familiaris [5]): 10 mg/kg
CC(C)N(CCC1(c2ccc(-c3ccccc3)cc2)C(=O)N=CN2CCCCC21)C(C)C (centres undefined) | 2.5 | 0.02 | 2.5 | Decrease in MAP (Canis familiaris [1]): 27%
CC(C)N(CCC1(c2ccccc2Cl)C(=O)NCN2CCCCC21)C(C)C (centres undefined) | – | < 0.01 | 7.5 | –
CC(C)N(CCC1(c2ccccc2)C(=O)NCN2CCCCC21)C(C)C (centres undefined) | 6 | 0.0769 | – | Decrease in MAP (Canis familiaris [8]): 54%
CC(C)N(CCC1(c2ccccc2)C(=O)N=CN2CCCCC21)C(C)C (centres undefined) | – | – | 20 | MED (Canis familiaris [5]): 10 mg/kg
